An excerpt weighted towards active compounds, which were near 4.9% of everything screened.
STAT3 inh = inhibitors of IL-6 induced STAT3 signaling; U3A cells, IL-6 STAT3-luciferase reporter, luminescence; host cell line lacks STAT1; inhibition, % at 5.5 µM; 190,000 compounds, 0.89% hits;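 active = inhibition above the mean inhibition across all screened compounds plus 3 SD, cut at about 44% in these data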
STAT1 act-1 = STAT1 signaling activation; activation (% of control), % at 5.5 µM; AID 932; NIH 3T3 STAT1-luciferase reporter, IFN-gamma, luminescence; 100% = IFN-gamma alone, no compound; 200,000 compounds, 2.6% hits;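 active = activation above the screen-wide mean activation plus 3 SD, cut at about 130% in these data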
NF-kB neuron act = compounds increasing NF-kB expression in human neuronal cells; NF-kB reporter expression; hits give high values; fold change at 12.5 µM; 190,000 compounds, 1.6% hits; in the data active = fold change above about 3.3
STAT1 blocker = inhibitors of IFN-gamma induced STAT1 signaling; NIH 3T3 STAT1-luciferase reporter, luminescence; inhibition, % at 5.5 µM; 200,000 compounds, 0.35% hits;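 active = inhibition above a set limit, the mean inhibition across all tested compounds plus 3 SD, cut at about 34% in these data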
APP 5'UTR act = activates APP 5'UTR luciferase reporter; SH-SY5Y APP 5'UTR luciferase reporter, luminescence; zero percent = DMSO vehicle wells; activation, % at 2 µM; 190,000 compounds, 1% hits;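 active = activation above a set limit, based on mean plus 3 SD of controls, cut at about 140% in these data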
STAT3 act-1 = increases IL-6 driven STAT3 reporter signal; U3A cells, IL-6 STAT3-luciferase reporter, luminescence; 100% = signal with IL-6 EC80 alone; activation (% of control), % at 5.6 µM; 190,000 compounds, 0.91% hits;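 active = activation above the screen-wide mean of compound activation plus 3 SD, cut at about 130% in these data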
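Material: STAT3-luciferase reporter U3A cells. Controls: IL-6-treated wells, 100% activation. Read-out: % activation versus median of IL-6-stimulated wells. Probe or stimulus: IL-6 stimulus at 33 ng/mL final. Timing: compound 1 h, then IL-6 6 h at 37 °C. Signal: reporter luminescence signal.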
STAT3 act-2 = STAT3 activation, confirmation assay; shares compounds with STAT3 act-1; U3A STAT3-luciferase reporter, IL-6 potentiation, luminescence; U3A cells lack STAT1; 100 means same as IL-6 alone; potentiation (% of control), % at 5.7 µM; 1,200 compounds, 64% hits; AID 1267;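 active = percent activation of the STAT3 luciferase reporter above a set limit taken from the earlier primary screen, cut at about 130% in these data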
NFkB act 2 = activates NF-kappaB, counter-screen to STAT3 activators. shares compounds with STAT3 act-1. human cells, NF-kappaB reporter activation. activation (% of control), % at 5.7 µM. 1,200 compounds, 11% hits. AID 1309; in the data active = activation above about 120%;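 note: reporter induced by TNF-alpha stimulation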
STAT1 act-2 = counter-screen for STAT3 activators: STAT1 activation; activation (% of control), % at 5.7 µM; AID 1318; 1,200 compounds, 13% hits; shares compounds with STAT3 act-1; NIH 3T3 STAT1-luciferase reporter, IFN-gamma, luminescence;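 active = activation above the solvent-only control well mean plus 3 SD, set per screening run, cut at about 120% in these data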
Numbers stand for hits; n = inactive; x = no result given.

SMILES	STAT3 inh	STAT1 act-1	NF-kB neuron act	STAT1 blocker	APP 5'UTR act	STAT3 act-1	STAT3 act-2	NFkB act 2	STAT1 act-2
COc1ccc(/C=C/C(=O)c2cc(F)ccc2OC(=O)c2ccccc2OC)cc1OC	n	n	n	n	n	156	n	168	n
COc1cccc(-n2ccnc2SCC(=O)Nc2cc(C)on2)c1	n	n	n	n	n	n	x	x	x
COc1ccc(C)c2sc(=NC(=O)c3ccccc3)n(C)c12	n	n	3.6	n	n	136	139	148	182
O=C(CCn1c(=O)c2ccccc2n(Cc2ccccc2)c1=O)NCc1ccc2c(c1)OCO2	n	n	n	n	n	n	x	x	x
CNC(=O)CSc1nc2c([nH]c3ccccc32)c(=O)n1CCOC	n	n	n	n	n	141	150	n	n
CN(C)C(=O)COC(=O)/C=C/c1ccccc1[N+](=O)[O-]	n	n	n	n	n	161.8	142.6	n	n
NS(=O)(=O)c1ccc(CCNc2nc3c(-c4cccc(F)c4)nnn3c3ccccc23)cc1	n	n	n	n	n	137	144	n	n
CC(C)c1nc2oc3ccccc3c(=O)c2c(=O)n1-c1ccccc1	n	n	n	n	n	159	n	n	n
CC(C)C1CC(CCN2CCCCC2)(c2ccccc2)CCO1 (stereo not drawn)	n	n	n	n	n	n	x	x	x
COc1ccccc1NC(=O)CN(Cc1ccco1)C(=O)c1ccc(Cl)nc1	n	n	n	n	n	n	x	x	x
Cc1ccc(C(=O)N2CCc3ccccc32)cc1	n	n	n	n	n	n	x	x	x
O=C(Nc1ccccc1O)c1nc(Cl)ccc1Cl	n	n	n	n	n	156	171	n	n
OCC[C@H]1C[C@H](O)[C@@H](O)[C@@]2(CCCCO2)O1	n	n	n	n	n	n	x	x	x
CC1CC(C)CN(C(=O)CSC2=Nc3ccccc3C3=NC(Cc4c[nH]c5ccccc45)C(=O)N23)C1 (stereo not drawn)	n	n	n	n	n	140	n	n	n
O=C(N/N=C/c1ccc(O)cc1)c1[nH]c2ccc(Br)cc2c1-c1ccccc1	n	n	n	n	n	143	n	165	n
COc1ccc2c(c1)c1nnc(SC)nc1n2C	n	n	n	n	n	160	171	n	128
Cc1ccc(C2=Nc3ccccc3NC(C)(c3ccc(C)o3)C2)o1 (stereo not drawn)	n	n	n	n	n	138	n	n	n
O=C(COC(=O)/C=C/c1ccccc1[N+](=O)[O-])NC1CCS(=O)(=O)C1 (stereo not drawn)	n	n	n	n	n	140	187	n	126
COc1ccc(C(C)=O)c2c(O)cccc12	n	n	n	n	n	150	148	n	n
CC(=O)c1c(C)nc(-c2ccccc2)nc1N	n	n	n	n	n	n	x	x	x
CC(C)CNC(=O)c1ccc(COc2ccc(Cl)cc2Cl)o1	n	n	n	n	n	n	x	x	x
Cc1nn(CC(=O)NCc2cc3ccccc3[nH]2)c(C)c1[N+](=O)[O-]	n	n	n	n	n	138	161	n	n
CCc1ccc(N(C(=O)c2csnn2)C(C(=O)NC(C)(C)C)c2ccccn2)cc1 (stereo not drawn)	n	n	n	n	n	139	135	n	n
CC(C)CC1c2[nH]c3ccccc3c2CCN1C(=O)CCC(=O)N(C)C (stereo not drawn)	n	n	n	n	n	144.5	150.1	n	n
CCn1cc(C(=O)NCCc2ccccc2)c(=O)c2cc(S(=O)(=O)N3CCCC3)ccc21	n	n	n	n	n	n	x	x	x
SMILES	STAT3 inh	STAT1 act-1	NF-kB neuron act	STAT1 blocker	APP 5'UTR act	STAT3 act-1	STAT3 act-2	NFkB act 2	STAT1 act-2
COc1ccccc1CN1CCN(Cc2nc(-c3cccs3)no2)CC1	n	n	n	n	n	n	x	x	x
O=c1oc2ccc3ccccc3c2cc1-c1nc2ccccc2o1	n	n	x	n	n	163	133	n	n
Cc1ccc(S(=O)(=O)CC(=O)Nc2nc(-c3ccccc3)cs2)cc1	n	n	n	n	n	n	x	x	x
C=CCNc1nnc(Cl)c2ccccc12	n	n	n	n	n	n	x	x	x
O=C(c1ccc2ccccc2n1)N1CCN(c2ccccc2O)CC1	n	n	n	n	n	157	158	n	n
Cc1nc2ccccn2c1C(=O)N=Nc1c(O)n(CCC(C)C)c2ccccc12	n	n	n	n	n	n	x	x	x
Cn1c(=O)c(-c2ccccc2)nc2ccccc21	n	n	n	n	n	141	n	n	n
Cc1ccc(OCC(=O)c2c[nH]c3ccccc23)c([N+](=O)[O-])n1	n	n	n	n	n	158	165	n	n
CCOC(=O)C1CCN(c2ncnc3c2cnn3-c2ccc(Cl)cc2)CC1	n	n	n	n	n	n	x	x	x
COc1ccccc1NC(=O)C(=N\O)/C(C)=N/O	n	n	n	n	n	n	x	x	x
O=C(Nc1ccccc1C(=O)N1CCOCC1)c1noc2c1CCCC2	n	n	n	n	n	n	x	x	x
Cc1ccc(C)c(NC(=S)Nc2cccc3cnccc23)c1	n	n	n	n	n	n	x	x	x
Cn1cc(CN2CCc3c([nH]c4ccccc34)C2C2CCCCC2)cn1 (stereo not drawn)	n	n	n	n	n	n	x	x	x
COC(=O)C(NC(=O)CSc1nc(N)cc(=O)[nH]1)c1ccccc1 (stereo not drawn)	n	n	n	n	n	n	x	x	x
COc1ccccc1-c1cc(C(=O)N/N=C/c2ccc(C)s2)c2ccccc2n1	n	n	n	n	n	139	137	n	n
CN(C)S(=O)(=O)c1cc(NC(=O)[C@H](Cc2ccccc2)N2C(=O)c3ccccc3C2=O)ccc1Cl	n	n	n	n	n	n	x	x	x
COC(=O)c1ccccc1NC(=O)C1CC(c2ccccc2O)=NO1 (stereo not drawn)	n	n	n	n	n	n	x	x	x
Cc1cc(C)c(S(=O)(=O)c2ccc(Cl)cc2C)c(Cl)n1	n	n	n	n	n	n	x	x	x
O=c1oc2ccccc2cc1-c1nc(-c2cccs2)cs1	n	n	n	n	x	159	n	n	n
O=C(N/N=C/c1cccnc1)C(O)(c1ccccc1)c1ccccc1	n	n	n	n	n	n	x	x	x
O=C(CCCc1c[nH]c2ccccc12)NCC1COc2ccccc2O1 (stereo not drawn)	n	n	n	n	n	n	x	x	x
